Measurements from ChEMBL document CHEMBL3124905, “Isothiocoumarin-3-carboxylic acid derivatives: synthesis, anticancer and antitrypanosomal activity evaluation” (Eur J Med Chem, 2014).

Tests used:
Assay type in all cases: functional
[1] = test system: Trypanosoma brucei brucei; assay: Antitrypanosomal activity against bloodstream form of Trypanosoma brucei brucei strain 90-13 assessed as inhibition of parasite growth at 1 ug/ml after 72 hrs by resazurin reduction test; details: strain 90-13, 72 h
How it was run: (§1)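 Trypanosoma brucei brucei 90-13 bloodstream forms, grown in HMI9 with 10% FCS at 37 °C under 5% CO2. Log-phase parasites were seeded at 10^5 cells/mL with or without inhibitor, with stocks prepared in DMSO. After 72 h, resazurin was added and fluorescence was read at 530/590 nm after a further 4 h. Percent growth inhibition was calculated versus drug-free parasites, with DMSO as control.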

[2] = test system: Trypanosoma brucei brucei; assay: Antitrypanosomal activity against bloodstream form of Trypanosoma brucei brucei strain 90-13 assessed as inhibition of parasite growth at 10 ug/ml after 72 hrs by resazurin reduction test; details: strain 90-13, 72 h; how it was run: as §1
[3] = test system: SF-268; assay: Anticancer activity against human SF268 cells assessed as cell growth at 100 uM after 48 hrs by SRB assay; details: SF-268, 48 h, read-out: Activity
How it was run: (§2)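 NCI one-dose primary screen on a three-line panel (breast MCF7, lung NCI-H460, CNS SF-268). Cells were inoculated and preincubated 24–48 h, then exposed to a single concentration of 10−4 M for 48 h. The endpoint was sulforhodamine B protein staining, and results are expressed as percent growth relative to untreated control cells. Negative values denote cytotoxicity.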

[4] = test system: NCI-H460; assay: Anticancer activity against human NCI-H460 cells assessed as cell growth at 100 uM after 48 hrs by SRB assay; details: NCI-H460, 48 h, read-out: Activity; how it was run: as §2
[5] = test system: MCF7; assay: Anticancer activity against human MCF7 cells assessed as cell growth at 100 uM after 48 hrs by SRB assay; details: MCF7, 48 h, read-out: Activity; how it was run: as §2
[6] = Growth inhibition of human HOP92 cells after 48 hrs by SRB assay; details: HOP-92, 48 h; for TGI: read-out: pTGI (converted)
How it was run: (§3)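 NCI five-dose assay against the ~60-cell-line panel (nine cancer types). Tenfold dilutions from 10−4 to 10−8 M were used with continuous 48-h exposure and SRB absorbance readout. Percent growth was computed from time-zero, control and treated absorbances. GI50 is the concentration giving 50% lower net protein increase than controls. Values not reached are reported as beyond the tested range.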

[7] = test system: CCRF-CEM; assay: Growth inhibition of human CCRF-CEM cells after 48 hrs by SRB assay; how it was run: as §3
[8] = test system: SR; assay: Growth inhibition of human SR cells after 48 hrs by SRB assay; details: for TGI: read-out: pTGI (converted)
How it was run: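 NCI ~60-cell-line five-dose screen. Cells were preincubated 24-48 h, then given compound at 10-fold dilutions from 10^-4 to 10^-8 M with 48 h continuous exposure. SRB protein stain was read by absorbance at time zero, in untreated control and with drug. GI50 was derived from [(Ti-Tz)/(C-Tz)]x100=50, TGI from Ti=Tz, and LC50 from [(Ti-Tz)/Tz]x100=-50.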

[9] = test system: KM12; assay: Growth inhibition of human KM12 cells after 48 hrs by SRB assay; details: KM12, 48 h; how it was run: as §3
[10] = test system: MDA-MB-435; assay: Growth inhibition of human MDA-MB-435 cells after 48 hrs by SRB assay; details: MDA-MB-435, 48 h; how it was run: as §3

Compound	inhibition at 1 µg/mL [1] [%]	inhibition at 10 µg/mL [2] [%]	growth at 100 µM [3] [%]	growth at 100 µM [4] [%]	growth at 100 µM [5] [%]	also measured
COc1ccc2cc(C(=O)Nc3ccc(Cl)cc3)sc(=O)c2c1OC	5.77	5.99	91	93	80	–
O=C(Nc1ccccc1)c1cc2ccccc2c(=O)s1	–	–	83	75	78	–
O=C(Nc1cccc(C(F)(F)F)c1)c1cc2ccccc2c(=O)s1	5.78	-7.12	–	–	–	–
COC(=O)c1cc2ccc(OC)c(OC)c2c(=O)s1	–	–	113	82	108	–
COc1ccc2cc(C(=O)Nc3cccc4ccccc34)sc(=O)c2c1OC	20.8	41.2	–	–	–	GI50 [6]: 20.4 µM; TGI [6]: 69.2 µM
CCOC(=O)c1cc2ccccc2c(=O)s1	35.8	-3.91	–	–	–	–
Cc1c(NC(=O)c2cc3ccccc3c(=O)s2)c(=O)n(-c2ccccc2)n1C	–	–	106	52	107	–
COc1ccc2cc(C(=O)Nc3ccc(O)cc3)sc(=O)c2c1OC	–	–	–	–	–	GI50 [6]: 17.8 µM; TGI [6]: 95.5 µM; GI50 [7]: 5.62 µM; TGI ([7]; read-out: pTGI (converted)): > 100 µM; GI50 [8]: 3.47 µM; TGI [8]: 42.7 µM; GI50 [9]: 26.3 µM; TGI ([9]; read-out: pTGI): > 100 µM; GI50 [10]: 18.6 µM; TGI ([10]; read-out: pTGI (converted)): 77.6 µM
NS(=O)(=O)c1ccc(NC(=O)c2cc3ccccc3c(=O)s2)cc1	–	–	–	–	–	GI50 [8]: 31.6 µM; TGI [8]: > 100 µM
